Screens as filed in PubChem BioAssay.
697 NFkB inh – inhibitors of the PMA/ionomycin-induced NF-kB reporter in 697 B cells; 697 B-cell NF-kB luciferase reporter, 16 h; inhibition, % at 4 µM; 330,000 compounds, 0.33% hits; AID 435022; in the data active = inhibition above about 35%
CHOP UPR activ – activators of apoptotic arm of unfolded protein response (CHOP); activation, % at 10 µM; 330,000 compounds, 0.34% hits; AID 449763; CHO-CHOP luciferase reporter, UPR activation, luminescence; percent of tunicamycin response over DMSO baseline;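 active = at 10 µM dose, activation of 40% or more, normalized to positive control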;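 also: 100% = tunicamycin at 10 µg/mL and 0% = DMSO alone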
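Evaluation: % reporter activation, DMSO baseline versus tunicamycin full activation; System: CHO-CHOP luciferase reporter cell line; Input: 500 cells/well; Incubation: 6 h compound treatment, 37 °C; Measured by: Steady-Glo luciferase luminescence; Dosing: one dose, 10 µM in 0.5% DMSO; Buffer or medium: F12 medium, 10% FBS; Benchmarks: positive tunicamycin 10 µg/mL, negative DMSO alone.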
Jurkat NFkB inh – lowers PMA/ionomycin-induced NF-kB signal in Jurkat cells; PMA/ionomycin-induced NF-kB luciferase reporter, luminescence; inhibition, % at 4 µM; 330,000 compounds, 0.53% hits; AID 435003; in the data active = inhibition above about 50%
XBP1 UPR activ – activators of adaptive arm of unfolded protein response (XBP1); AID 463104; activation, % at 20 µM; CHO-XBP1 luciferase reporter, IRE1-XBP1 UPR activation, luminescence; percent of tunicamycin response, DMSO as zero; 330,000 compounds, 0.33% hits;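 active = versus positive control, 20 µM dose yields 30% or more activation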;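 also: 100% = tunicamycin at 10 µg/mL and 0% = DMSO only wells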
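Test system: CHO-XBP1 luciferase reporter cells | Buffer or medium: Serum-containing F12 medium, 10% FBS | Schedule: 6 h compound exposure at 37 °C, 5% CO2 | Detection: Steady-Glo luciferase glow luminescence, 10 min after reagent addition | Read-out basis: Activation, % of tunicamycin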
CHOP inh – blocks CHOP induction under ER stress; CHO-K1 CHOP-promoter luciferase, tunicamycin-induced, 15-18 h; inhibition, % at 10 µM; 220,000 compounds, 3.8% hits; AID 2732;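 active = compounds that reduced the stress-induced luciferase reporter signal by more than about 70% of percent inhibition, limit read from the data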;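 also: 0% = tunicamycin plus vehicle and 100% = wells without tunicamycin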
Gli-Sufu block – Gli-Sufu pathway antagonism. Sufu-KO-LIGHT fibroblasts, Gli luciferase reporter luminescence. inhibition, % at 5 µM. 340,000 compounds, 0.74% hits. AID 588413;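 active = inhibition above about 55%, limit read from the data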;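 also: 0% = DMSO-treated cells and 100% = wells with medium but no cells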
CHOP confirm – confirmation of CHOP induction inhibitors; shares compounds with CHOP inh; CHO-CHOP promoter luciferase reporter, tunicamycin-induced, luminescence; inhibition, % at 10 µM; 2,100 compounds, 45% hits; AID 504437;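 active = mean of three repeat readings of reporter signal inhibition above a set limit, cut at about 70% in these data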;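 also: 0% = tunicamycin plus vehicle and 100% = wells lacking tunicamycin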
An asterisk follows results filed as active; / = no result given. The list is not random: actives were taken first. Their share in the collection is about 3.9%.

SMILES	697 NFkB inh	CHOP UPR activ	Jurkat NFkB inh	XBP1 UPR activ	CHOP inh	Gli-Sufu block	CHOP confirm
CCC1COCCS(=O)(=O)N1Cc1ccc(F)cc1 (configuration not stated)	2.3	0.0	-2.2	0.4	/	-8.2	/
Cc1c(C)n(-c2ccc(Cl)cc2)c2ncnc(N)c12	-52.6	1.6	-14.2	2.6	/	-12.2	/
C/C(=N\NC(=O)COc1ccc(C(C)(C)C)cc1)c1ccc(N2CCOCC2)cc1	11.3	-0.4	-1.2	8.4	101.4*	-1.0	92.3*
Cc1ccccc1NC(=O)CCc1c(C)nn(-c2ccc(N3CCCCC3)nn2)c1C	-29.7	4.9	-11.8	-2.4	/	9.4	/
CSc1cccc(NC(=O)COc2cccc3ccccc23)c1	20.8	0.5	10.8	2.7	105.7*	-7.3	15.6
Cc1cc(-c2ccccc2)n(-c2cc(N/N=C/c3ccccc3O)ncn2)n1	/	/	/	/	101.6*	12.8	46.8
CCn1c(SCC(=O)Nc2nc(C)cs2)nnc1-c1ccncc1	5.4	-0.6	9.6	-2.7	/	-14.4	/
C[C@@H](CO)NC(=O)c1ccc2c3n(nc2c1)-c1ccc(Cl)cc1CO3	-97.1	1.8	-61.5	1.2	14.3	-95.8	/
CCOC(=O)/C(C#N)=C1/C=C(C)NC(c2ccccc2O)=N1	-5.8	-0.9	14.3	0.7	28.6	19.4	/
C=C(C)COc1ccc(-c2[nH]ncc2-c2ccccc2OC)c(O)c1	-30.9	0.3	16.0	-0.2	105.5*	-0.7	-35.6
Cc1ccccc1C(=O)Nc1ccc(C(=O)NNC(=O)CCCOc2ccc(Cl)cc2Cl)cc1	32.9	-0.3	-1.1	-4.0	112.5*	-11.1	5.9
Cc1ccc(Cl)cc1NC(=O)CON=C(N)c1ccccc1	-30.2	0.0	-2.5	1.0	/	31.4	/
CNC(=O)COC(=O)c1ccccc1C(=O)c1ccc(Cl)c([N+](=O)[O-])c1	/	/	/	/	97.2*	3.6	-57.2
Cc1ccc2[nH]c(=O)c(C3C(C#N)=C(N)Oc4c3ccc3cccnc43)cc2c1 (configuration not stated)	-15.4	-0.4	-14.7	1.8	97.5*	18.8	28.0
O=C(NCCc1ccccc1)C1CC(=O)N(C2CCCC2)C1 (configuration not stated)	-4.8	-0.1	1.0	-4.6	/	1.8	/
CCC(C)c1ccccc1NC(=O)COC(=O)c1ccc(N2CCCC2)c([N+](=O)[O-])c1 (configuration not stated)	17.0	0.8	-4.1	0.3	-1.7	-6.1	/
COc1ccccc1C(=O)NC(=Nc1nc2ccccc2o1)NC(=O)c1ccccc1OC	-9.3	-4.8	-25.6	-4.9	106.4*	-4.8	133.8*
COc1ccc(N=Cc2c(O)n(-c3cccc(C)n3)c(=O)c3ccccc23)cc1	26.2	2.6	1.9	-2.6	-8.1	8.6	/
O=C(N/N=C/c1cccc(O)c1)c1ccc(COc2ccc3c(c2)CCC3)o1	-91.4	3.4	-7.6	-1.8	108.9*	-70.3	-3.9
COc1ccc(Br)cc1CN1CCN(C(=O)c2cccc(F)c2)CC1	3.7	-0.4	2.2	-8.6	/	28.8	/
COc1ccc(Cc2nc3ccccc3n2CC(=O)N/N=C/c2ccc(C)cc2O)cc1OC	27.3	-0.9	8.1	-2.5	104.2*	10.2	103.3*
CCOC(=O)c1[nH]c2ccc(Cl)cc2c1-c1ccccc1	-4.5	8.0	4.3	1.9	96.7*	4.7	119.6*
CC(=O)Nc1nnc(SCC(=O)c2ccc3c(c2)Cc2ccccc2-3)s1	-25.0	21.7	7.3	0.1	38.3	-2.6	/
CC1CCC(C(C)C)C(OCC(O)CN2CCN(Cc3ccccc3)CC2)C1 (configuration not stated)	7.5	-0.9	8.9	-2.0	99.4*	11.7	103.5*
Cc1sc2nc(C(C)C)nc(SCC(=O)N3c4ccccc4CC3C)c2c1C (configuration not stated)	-39.1	1.5	1.6	2.3	36.5	12.5	/
SMILES	697 NFkB inh	CHOP UPR activ	Jurkat NFkB inh	XBP1 UPR activ	CHOP inh	Gli-Sufu block	CHOP confirm
Cc1cccc(C)c1NC(=O)c1cccc2c1C(=O)N(C1CCCCC1)C2	5.5	0.6	2.3	-6.9	/	23.0	/
CN(Cc1ccccc1)C(=O)COC(=O)c1cc2ccccc2oc1=O	18.1	-0.3	2.8	-1.1	/	-12.9	/
Cc1oc(-c2cccc(Cl)c2)nc1CSc1nc2c(c(=O)[nH]1)CCC2	14.5	0.4	12.9	1.0	15.1	-0.3	/
Cc1sc(NC(=O)c2cccc([N+](=O)[O-])c2)c(C(N)=O)c1-c1ccc(C(C)(C)C)cc1	-22.6	10.0	0.9	-0.9	106.7*	37.6	138.7*
CC(=O)N1c2ccc(S(=O)(=O)NCC3CCC(C(=O)NC4CCCCC4C)CC3)cc2CC1C (configuration not stated)	2.8	1.9	10.1	-6.8	/	-1.5	/
Cc1cc(C)nc(NS(=O)(=O)c2ccc(NC(=O)c3cc(-c4ccccc4)nc4ccccc34)cc2)n1	33.1	1.0	1.1	1.0	102.4*	16.1	25.0
CCN1C(=O)[C@H]2[C@@H](c3ccc(OC)cc3)N3C(=O)CN(CCOC)C(=O)[C@@]3(C)[C@H]2C1=O	-2.9	-2.0	14.7	1.6	/	-0.3	/
COc1ccc(/C=N/N(Cc2ccccc2)c2ccccc2)cc1O	-11.3	3.3	-4.3	2.2	103.7*	-3.2	11.8
CCOC(=O)c1ccc(NC(=O)CSc2nnc(CCc3ccc(C)o3)n2-c2ccccc2)cc1	15.1	-0.4	-0.4	-0.9	103.1*	-3.4	58.0
O=C(Nc1cc(Cl)ccc1-n1cncn1)c1cccc(S(=O)(=O)N2CCOCC2)c1	34.1	-1.0	7.5	-0.3	/	5.0	/
CCCCN(Cc1nc2ccccc2c(=O)[nH]1)C(=O)CN1C(=O)NC2(CCCCC2)C1=O	22.0	1.4	-12.0	-2.7	/	-21.1	/
CC1=CC(C)(C)n2c(O)c(N=NC(N)=S)c3cccc1c32	29.1	-0.4	-6.7	-0.6	62.6	23.8	/
OC1(c2cccc(C(F)(F)F)c2)CCN(c2ncnc3c2[nH]c2ccc(F)cc23)CC1	/	/	/	/	/	-19.7	101.6*
CCN(CCO)c1ncnc2c1sc1nc(CC(C)C)c3c(c12)CC(C)(C)OC3	-8.0	0.7	-9.0	12.3	106.3*	7.9	92.2*
O=c1[nH]c(/C(Cl)=C/c2cc(Cl)ccc2O)nc2cc(Cl)ccc12	2.5	0.8	6.6	-0.6	99.6*	20.1	23.3
COc1cc(/C=C/C(=O)c2ccc(Cl)s2)cc(OC)c1O	7.3	27.4	7.9	1.3	18.3	12.2	/
COc1ccc2[nH]c(=O)c(CN(C3CCCCC3)C(c3nnnn3Cc3ccco3)C(C)C)cc2c1 (configuration not stated)	-8.6	-7.0	-9.8	-1.8	101.7*	15.6	52.3
O=C(Nc1nnc(CC2=CCCCC2)s1)Nc1ccccc1F	-29.8	5.0	-20.7	6.6	97.7*	-30.0	6.1
